Results published in BindingDB's records for doi:10.1021/jm030003x (University of Alabama At Birmingham, 2003).

Biological target: T1, NH(3)-dependent NAD(+) synthetase (Bacillus subtilis (strain 168), UniProt P08164)
T1 sequence (P08164 whole entry): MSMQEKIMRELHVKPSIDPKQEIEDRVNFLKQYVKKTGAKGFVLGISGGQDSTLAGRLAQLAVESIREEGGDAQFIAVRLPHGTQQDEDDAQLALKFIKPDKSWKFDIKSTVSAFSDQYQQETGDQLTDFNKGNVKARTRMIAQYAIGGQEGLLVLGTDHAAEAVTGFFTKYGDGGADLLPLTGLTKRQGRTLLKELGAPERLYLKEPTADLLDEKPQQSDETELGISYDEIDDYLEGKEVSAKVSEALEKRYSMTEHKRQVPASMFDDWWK
Test: Inhibitory activity against Bacillus subtilis NAD synthetase
Summary of the method: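 Purified recombinant B. subtilis NAD synthetase, 2.0 µg/mL. Coupled assay: the NAD formed is converted to NADH by yeast alcohol dehydrogenase (40 µg/mL) with 1% EtOH. Buffer is 58.5 mM HEPES pH 8.5 with NH4Cl, KCl, MgCl2, 0.1 mM NaAD, 0.2 mM ATP, 0.3% BOG and 2.5% DMSO. ATP starts the reaction, which runs 10 min and is stopped with guanidine·HCl. Read A340 and fluorescence 460 nm minus pre-ATP background. IC50 from % inhibition at six concentrations.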

## CN[C@@H]1[C@@H](O)[C@@H](O[C@@H]2[C@@H](O)[C@H](O[C@H]3O[C@H]([C@@H](C)NC)CC[C@H]3N)[C@@H](N)C[C@H]2N)OC[C@]1(C)O [GENTAMICIN]
  IC50: > 1 µM
